Test results from PubChem BioAssay AID504383 (The Scripps Research Institute Molecular Screening Center, 2011).
In all, about 2,500 compounds went through this assay and about 1,200 (48%) were called active.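 How the source made its calls: active means mean activation above the low control average plus 3 SD, as set in the primary screen (cut at about 12% in these data); inactive means the rest.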 So high a share suggests a set chosen from earlier hits. This is one part of the list.

Target: Troponin I, cardiac muscle (Homo sapiens) + Troponin T, cardiac muscle (Homo sapiens) + Troponin C, slow skeletal and cardiac muscles (Homo sapiens) (UniProt P19429+P45379+P63316)
Assay: cardiac RTF calcium sensitivity activators, confirmation, biochemical, IANBD-TnC fluorescence, triplicate (AID 504383);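 further: 0% = DMSO at 0.472 mM calcium and 100% = DMSO at 2.9 mM calcium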
Details: IANBD-labeled cardiac RTF, Ca2+ sensitivity fluorescence; at 7.2 µM; stronger effect = higher value; scaled from EC20 to saturating calcium; tested at EC20 calcium, 0.472 mM
Method in brief: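 Material: labelled regulated thin filaments; Reagent: 0.472 mM calcium; Incubation: 15 min compound incubation with filaments at 25 °C; Detection: filament fluorescence intensity; Evaluation: fluorescence increase normalised to calcium controls; Benchmarks: low control EC20 calcium, high control EC100 calcium.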

activation, active:
CC1CCN(S(=O)(=O)c2ccc(N=NC3=C(O)CC(C)(C)CC3=O)cc2)CC1 11.9%
O=C(O)/C=C/C(=O)NCc1csc2ccccc12 278%
COc1cc(/C=C(\C#N)c2nc3ccccc3[nH]2)cc(OC)c1O 37.9%
COc1cc(OC)cc(C(=O)NCC(=O)OC2CCOC2=O)c1 (configuration not stated) 17.4%
COc1cc(/C=C2\SC(=O)NC2=O)ccc1Oc1ccc([N+](=O)[O-])cn1 81%
COc1cccc2c1C(=O)c1c(O)c3c(c(O)c1C2=O)CC(O)(C(=O)CO)CC3OC1CC(N(C)C)C(O)C(C)O1 (configuration not stated) 211%
COc1ccccc1N1C(=O)C2C(C(=O)c3ccccc3)=NN(c3ccccc3)C2C1=O (configuration not stated) 11.7%
Cn1c(C(=O)NCCCN2CCCCCC2)cc2c(=O)n(C)c3ccccc3c21 18.9%
CCCC(=O)Nc1ccc(-c2cnc(-c3ccc(NC(=O)CCC)cc3)nc2)cc1 13.5%
CCCCOC(=O)Cn1c2ccc(OC)cc2c2nc3ccccc3nc21 12.9%
COc1ccc2c(CC(=O)N[C@@H](Cc3c[nH]c4ccccc34)C(=O)O)cc(=O)oc2c1 16.7%
Cn1nccc1NC(=O)Nc1cccc(Cl)c1Cl 51.6%
COc1ccc(NC(=O)CCN2CCCC2)c(OC)c1 80.7%
Cc1cccc(Nc2c([N+](=O)[O-])c(=O)oc3ccccc23)c1 23.2%
CCN(CC)c1ccc(/C=C/c2cc(-c3ccccc3)c3ccccc3n2)cc1 19.4%
O=C(OCCN1C(=O)c2cccc3c(N4CCOCC4)ccc(c23)C1=O)c1ccc(Cl)cc1Cl 39.1%
CCOc1ccc(CCNC(=O)C2CCCN(S(=O)(=O)N3CCOCC3)C2)cc1OCC (configuration not stated) 15.7%
S=c1[nH]nc(-c2ccc(Cl)cc2)n1-c1ccc2c(c1)OCCO2 136%
CCN1C(=O)/C(=C/N2CCc3ccccc32)SC1=S 50%
COC(=O)c1cc(NC(=O)c2ccccc2)c(=O)oc1/C=C/Nc1ccc(Oc2ccccc2)cc1 47.1%
CC1=Nc2ccccc2/C1=C/c1sc(=S)n(-c2cccc(C(=O)O)c2)c1O 13.1%
COc1ccc(/C=N/NC(=O)c2cccnc2)cc1CN1CCOCC1 36.1%
CC(/C=C/c1ccc(N(C)C)cc1)=N/N=C1/NC(=O)CC(C(=O)Nc2ccc(Cl)cc2)S1 (configuration not stated) 14.4%
CC1(C(=O)Nc2nnc(SCc3ccccc3)s2)Cc2ccccc2C(=O)O1 (configuration not stated) 22.1%
Cc1nnc(NC(=O)CSc2ncnc3c2cnn3-c2ccccc2C)s1 14%
Cn1cccc1/C=C1/SC(=S)N(CC(=O)O)C1=O 176%
CC(C)C(C(=O)O)N1C(=O)/C(=C/c2cccn2C)SC1=S (configuration not stated) 21.6%
CCOC(=O)c1ccc(NC(=O)c2cc3c(C)nn(-c4ccccc4Cl)c3s2)s1 16.9%
C=CCOc1ccc(CNc2ccc3[nH]c(=O)[nH]c3c2)cc1OCC 25%
CCCN(CCC)S(=O)(=O)c1ccc(C(=O)OCCN2C(=O)c3cccc4c(N5CCOCC5)ccc(c34)C2=O)cc1 16.2%
CC1(C)CC(=O)C(CC2CCCCC2=O)C(=O)C1 (configuration not stated) 15.2%
O=C(Nc1ccc2c(c1)OCO2)c1ccc2c(c1)OCO2 16.1%
C=CCNC(=O)NC(=O)COC(=O)CC(NC(N)=O)c1ccc(Cl)cc1 (configuration not stated) 154%
Cc1cc2nc3c(=O)n(C4CCCCC4)c(=O)[nH]c3nc2cc1N 17.8%
COc1ccc(/C=C2\SC(c3ccc(C)cc3)=NC2=O)cc1OC 12.9%
COC(=O)C1=NN(C(=O)c2ccc(Br)cc2)C(O)(C(C)(C)C)C1 (configuration not stated) 13.4%
CSc1cccc(NC(=O)c2ccc(Cl)nc2)c1 15.5%
Cc1ccc(N=Nc2c(O)[nH]c3ccc(F)cc23)cc1 20.6%
COCCN=c1scc(-c2cc(OC)c(OC)c(OC)c2)n1/N=C/c1c(C)[nH]c2ccccc12 72.2%
O=C(c1cc(Cl)ccc1O)N1CCN(S(=O)(=O)c2cccs2)CC1 683%
Cc1cc(C=C2C(=O)c3ccccc3C2=O)c(C)n1-c1ccc(Cl)cc1 13.3%
NC(=O)c1ccc(NC(=O)COC(=O)c2c3c(nc4ccccc24)/C(=C\c2ccc4c(c2)OCO4)CCC3)cc1 11.7%
CCn1c(C(C)NC(C)=O)nc2ccccc21 (configuration not stated) 16.6%
C=CCOc1ccc(Br)cc1CNCC 29.4%
COc1ccc(OC)c(/C=N/N=C(\N)c2nonc2N)c1 18.5%
Cc1ccccc1-n1c(SCc2c(C)noc2C)nnc1-c1cccnc1 13.8%

activation, inactive:
C#CCN1C(=O)S/C(=C/C=C/c2ccc(N(C)C)cc2)C1=O 9.72%
Nc1ccc(-c2c3ccc(=O)cc-3oc3cc(O)ccc23)cc1C(=O)O 4.67%
COc1cc([C@@H]2[C@H]3CN(C)CC=C3C(C#N)=C(N)C2(C#N)C#N)cc2c1OCO2 4.84%
Cc1noc(/C=C/c2ccc(-c3ccccc3Cl)o2)c1[N+](=O)[O-] -1.31%
Cn1nnc(NC(=S)NC(=O)/C=C/c2ccco2)n1 4.19%
CCOC(=O)c1c(-c2ccc(C)cc2)csc1NC(=O)/C(C#N)=C/c1ccc(O)c(OC)c1 4.04%
CCn1c(SCC(=O)NNC(=O)c2ccco2)nnc1-c1ccco1 -0.46%
Cc1ccc(NC(=O)O/N=C/c2ccc(F)cc2)cc1 8.78%
COCCNC(=O)CSc1nc(N)c(NC(=O)c2ccccc2F)c(=O)[nH]1 11.4%
COc1ccc(CN=C2NC(=O)CC(C(=O)Nc3ccc(F)cc3)S2)cc1 (configuration not stated) 10.2%
CCC1(C)COC(c2ccc(OC)c(OC)c2)OC1 (configuration not stated) 1.48%
COC(=O)c1ccc(S(=O)(=O)N(CCO)Cc2ccccc2)n1C 6.61%
O=C(c1ccccc1)N1CCN(CC#CC2(O)CCCCC2)CC1 8.87%
CCO/C=C1\N=C(c2ccc(F)cc2)OC1=O 4.72%
O=C1NC2=C(C(=O)CCC2)C(c2ccccc2Cl)N1 (configuration not stated) 10.3%
CN(C)c1ccc(/C=C(\C#N)C(=O)c2ccccc2)cc1 9.54%
COc1ccc(O)c(/C=C2/SC(=S)N(Cc3ccccc3)C2=O)c1 0.43%
CCOC(=O)c1c(NC(=O)COC(=O)Cc2ccccc2[N+](=O)[O-])sc(C(=O)N(C)C)c1C 6.12%
COC(=O)CCC(=O)OC1(C)C(=O)C=C2C=C(C3CC3)N(c3cccc(C#N)c3)C=C2C1=O (configuration not stated) 0.81%
CCCCCC(C)NC(=S)NC(=O)c1cc(S(=O)(=O)N2CCOCC2)ccc1C (configuration not stated) 6.76%
CCCCn1c(N)c(N(CC(C)C)C(=O)Cc2ccc(S(=O)(=O)N3CCOCC3)s2)c(=O)[nH]c1=O 8.87%
C=CCN1C(=O)/C(=C\C=C2\N(C)c3ccccc3C2(C)C)SC1=S 3.44%
CC(=O)c1ccc(S(=O)(=O)Nc2ccc(C(=O)N3CCC3)cc2)cc1 1.58%
COc1ccc(N2C(=O)C3C(C2=O)C(C(=O)c2ccc(Cl)cc2)N2CCCC32)cc1 (configuration not stated) 8.37%
CCOC(=O)/C(C#N)=N\Nc1cc(Cl)ccc1OC 6.36%
C(=N\Nc1nnnn1-c1ccccc1)/c1ccncc1 6.05%
CC[n+]1c(/C=C/N(C)c2ccccc2)oc2ccccc21 0.87%
Cc1ccc(N=Cc2sc(O)c3ccccc23)c(C)c1 7.52%
CSCCC(NC(=O)c1ccccc1Cl)C(=O)N1CCC1 (configuration not stated) 3.34%
CCOC(=O)c1ccc(N=c2sc(C(=O)OC)cc(=O)n2CCCN2CCOCC2)cc1 4.75%
COCCCn1c(=O)/c(=C\c2ccccc2OC(C)C)s/c1=C(/C#N)C(=O)Nc1ccc(C(=O)O)cc1 8.94%
Cc1ccc(-n2nnnc2-c2cnc3cc4c(cc3c2C)OCO4)cc1 4.93%
C=C1CCN(C(CC(C)C)C(=O)OC)S(=O)(=O)c2ccccc21 (configuration not stated) 4.69%
COc1ccc(-c2nn(CCC(=O)O)cc2/C=C2\SC(N)=NC2=O)cc1 8.42%
COc1ccc(/C=C2\Oc3cc(OCC(N)=O)ccc3C2=O)cc1OC 6.98%
O=C(/C=C/c1cccc(F)c1)Nc1cc(S(=O)(=O)N2CCOCC2)ccc1N1CCCC1 9.19%
O=C(NCc1ccc(F)cc1)c1cccc2c1C(=O)c1ccc(N3CCC(Cc4ccccc4)CC3)cc1S2(=O)=O 4.35%
CN1CCC[C@@H]1CCNC(=O)c1cccc2c1C(=O)c1ccc(N3CCCC3)cc1S2(=O)=O -0.88%
CCOC(=O)C1=C(C)NC(=O)/C1=C\N(C)C 3.21%
CCC1(CC)C(=O)Nc2ccccc21 5.14%
CCOc1nnc(C)c2c(C)n(-c3cccc(Cl)c3)nc12 5.31%
COc1ccc(N2C(N)=NC(N)=NC2(C)C)cc1 1.33%
NC(N)=NCc1cccc(I)c1 7.58%
CN(C)Cc1c(O)ccc2c1O/C(=C\C=C\c1ccccc1)C2=O 6.64%
O=C(Nc1ccccc1)C1CC2CCCC(C1)C2=O (configuration not stated) 8.65%
CC(=O)c1cccc(NC(=O)Cn2nc(-c3ccccc3Cl)ccc2=O)c1 11.2%
C=CC[C@@H](CC(=O)N(CCO)Cc1ccccc1)C(=O)N[C@@H](COC(=O)[C@@H](CC=C)Cc1ccc(F)cc1)Cc1ccccc1 0.1%
CS(=O)(=O)N(CC(=O)O)Cc1cccc(CN(CC(=O)O)S(C)(=O)=O)c1 9.58%
COCCN(CCOC)Cc1c(O)ccc2c1O/C(=C\c1ccco1)C2=O 9.93%
Cc1cccc(N=Nc2c(O)[nH]c3ccc(F)cc23)c1 7.58%
Cc1nn(-c2ccccc2)c(N2CCCC2)c1/C=C1\N=C(c2ccc(OC(C)C)cc2)OC1=O 9.02%
